Assay outcomes (PubChem BioAssay)
In the library only some 3.9% were active in any assay of this set; here they are far more common.
TAAR1 antagonist: antagonists of human TAAR1. Q96RJ0. CHO RD-HGA16 TAAR1, Fluo-8 calcium fluorescence, antagonist. inhibition, % at 3 µM. 360,000 tested, 1.5% active;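 active means inhibition above a per-plate cutoff, the mean inhibition of test compounds on that plate plus 3 SD, cut at about 49% in these data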
Target sequence (Q96RJ0 whole entry, looked up): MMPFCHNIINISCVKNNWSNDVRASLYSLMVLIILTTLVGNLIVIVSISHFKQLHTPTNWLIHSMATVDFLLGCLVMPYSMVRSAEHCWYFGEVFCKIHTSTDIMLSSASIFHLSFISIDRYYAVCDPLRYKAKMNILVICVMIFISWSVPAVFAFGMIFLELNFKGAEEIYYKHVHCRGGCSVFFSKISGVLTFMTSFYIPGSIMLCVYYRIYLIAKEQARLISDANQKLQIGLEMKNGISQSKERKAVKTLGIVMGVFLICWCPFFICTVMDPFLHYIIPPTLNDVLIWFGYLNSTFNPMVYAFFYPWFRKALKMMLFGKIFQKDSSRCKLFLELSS
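Test system – hTAAR1-expressing CHO RD-HGA16 cells, Gα16-coupled · Also added – β-PEA at EC80 concentration, post-compound challenge · Compound – 3 µM, single point · Incubation – dye loading 75 min at 37 °C, then 30 min room temperature · Measured by – Fluo-8 intracellular calcium dye fluorescence, real-time kinetic reads · Benchmarks – vehicle and agonist controls · Replicates – singlicate, one well per test compound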
m5-HT2A agonist: mouse HTR2A agonism via beta-arrestin recruitment; P35363; CHO-K1 mHTR2A beta-arrestin complementation, luminescence; percent of 30 µM serotonin response; activation, % at 7.6 µM; 360,000 tested, 0.66% active; AID 624169;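 active means activation above a run cutoff, the mean activation of all tested compounds plus 3 SD, cut at about 14% in these data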
M1 antag: antagonists of human M1 muscarinic receptor. P11229. inhibition, % at 3 µM. CHO-K1 hM1, Fluo-8 calcium fluorescence, ACh EC80 antagonist. 360,000 tested, 1.3% active. AID 588852;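 active means percent inhibition above its own plate's cutoff, namely the mean of that plate's compound wells plus 3 SD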;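 further: peak over basal fluorescence ratio during 140 s after agonist addition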
CHRM1 PAM: potentiates human M1 receptor response to acetylcholine; P11229; CHO-K1 hM1, Fluo-8 calcium fluorescence, ACh EC20; 0% = ACh EC20, 100% = maximal ACh; activation, % at 3 µM; 360,000 tested, 0.088% active; in the data active means activation above about 19%, passing the limit was not always enough
TAAR1 agonist: human TAAR1 agonism; CHO RD-HGA16 TAAR1, Fluo-8 calcium fluorescence; vehicle wells 0%, saturating PEA agonist 100%; activation, % at 3 µM; 360,000 tested, 0.99% active; AID 624467;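 active means activation above the mean activation of all test compounds in the run plus 3 SD, cut at about 38% in these data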
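Signal – calcium-sensitive Fluo-8 signal, excitation 470-495, emission 515-575 nm · System – RD-HGA16 (CHO) cells co-expressing Gα16 and hTAAR1 · Incubation – 17-24 h seeding, 75 min 37 °C dye, 30 min RT · Compound dosing – 3 µM single concentration · Repeats – no replicates (n 1)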
M1 ag: activates human CHRM1 receptor. CHO-K1 hM1, Fluo-8 calcium fluorescence, agonist mode; 0% DMSO, 100% acetylcholine EC100. activation, % at 3 µM. 360,000 tested, 0.33% active;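 active means activation above the run's mean compound activation plus 3 SD, cut at about 16% in these data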;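 further: peak over basal fluorescence ratio within a 140 s kinetic read after compound addition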
Each line names hits and unclear results; the compound was inactive in the other large screens.

Cc1ccc(-c2csc(=Nc3cccnc3)n2CCCn2ccnc2)cc1C	M1 antag 41
OC1OC2COC(c3ccccc3)OC2C(O)C1O (stereo not drawn)	none (no result: m5-HT2A agonist, M1 antag, CHRM1 PAM, M1 ag)
C[C@@H]1ON(C)[C@H]2C[C@H]3c4[nH]c5c(-c6cc(Cl)cc(Cl)c6)cccc5c4CCN3C(=O)[C@@H]12	none (no result: m5-HT2A agonist, M1 antag, CHRM1 PAM, M1 ag)
CCC(C)(C)NC(=O)C(c1ccc(OC)cc1)N(C(=O)CCC(=O)Nc1cc(C)on1)c1ccc2c(c1)OCO2 (stereo not drawn)	none
COc1cc(OC)nc(Nc2nc(C(N)Cc3ccc(Cl)cc3)cs2)n1 (stereo not drawn)	TAAR1 agonist 47
Oc1ccccc1CNCC12CC3CC(CC(C3)C1)C2	none
CCN(CC)C(=O)N1CCN(Cc2ccc3c(c2)OCO3)CC1	none
N#CC1=C(N2CCCCC2)c2cc3c(n2C1=O)CCCC3	M1 antag 35
O=C(NNC(=O)c1ccncc1)NC1CCCCC1	none
CN(C)S(=O)(=O)c1ccc(-c2csc(N/N=C/c3ccc(O)cc3)n2)cc1	TAAR1 antagonist 76.9, M1 antag 37.3
C[N+]1(C)CCCC(OC(=O)C(O)(c2ccccc2)c2ccccc2)C1 (stereo not drawn)	M1 antag 99.4
CCc1ccc(NC(=O)CNC(=O)[C@@H]2Cc3ccccc3CN2C(=O)OC(C)(C)C)cc1	none
COCC1CCCN(C(=O)c2cc(COc3ccc4ncccc4c3)on2)C1 (stereo not drawn)	M1 antag 35
C[C@@H]1COC(=O)[C@@H](NC(=O)OCC2c3ccccc3-c3ccccc32)C/C=C\C[C@@H](CC(=O)N(CCO)Cc2ccccc2)C(=O)N1	none
O=S(=O)(/N=C(/Nc1ccccc1)c1ccccc1O)c1ccccc1	none
CCCC(=O)c1ccc(N2CCN(C(=O)c3cccs3)CC2)c(F)c1	M1 antag 42
CCN1/C(=C/C=C/c2oc3ccc(-c4ccccc4)cc3[n+]2CC)Oc2ccc(-c3ccccc3)cc21	TAAR1 antagonist 104.8, M1 antag 102.5, TAAR1 agonist 530.6, M1 ag 598.6
CCCCNC(=O)c1ccc2nc(CC)c(N(CCC(C)C)CCN(C)C)n2c1	M1 ag 22
Cc1ccc(CNC(=O)C2CCC(=O)N(C3CCCC3)C2)c(F)c1F (stereo not drawn)	none
COc1ccc(-c2cc(C(=O)OC3CCOC3=O)c3ccccc3n2)cc1 (stereo not drawn)	TAAR1 antagonist 53
Cc1ccc(S(=O)(=O)NC(=O)C2(C)CCN2C(=O)c2ccc(C(F)(F)F)nc2C)cc1 (stereo not drawn)	none
CCSc1ccc(-c2cccc([N+](=O)[O-])c2)nn1	none
Fc1ccc(-n2nnnc2-c2cnc(-c3cccs3)nc2C(F)(F)F)cc1	TAAR1 antagonist 78.9, M1 antag 57.5
C[C@@H](C(=O)N1CCN(c2ccccc2)CC1)N1C(=O)C2CC=CCC2C1=O (stereo partly drawn)	none
COC(=O)[C@]12C[C@H](CC(=O)N3CCOCC3)C(=O)N(Cc3ccccc3)C1=C[C@H](C(C)(C)C)O[C@@H]2C	none (no result: m5-HT2A agonist, M1 antag, CHRM1 PAM, M1 ag)
CC(=O)Nc1ccc(NC(=O)C(C)OC(=O)c2cccc(S(=O)(=O)N3CCCC3)c2)cc1 (stereo not drawn)	none
COc1ccccc1NS(=O)(=O)c1cccc(-n2c(O)c(C=Nc3ccccc3C(=O)O)c3ccccc3c2=O)c1	M1 antag 70
COc1ccc(-c2noc(CCC(=O)NCc3cccnc3)n2)cc1	none
CCN(C(=O)COC(=O)c1ccccc1NCCO)c1cccc2ccccc12	none
CC(C)CCNC(=O)CN(CC1CCCO1)C(=O)CCC(=O)Nc1nccs1 (stereo not drawn)	CHRM1 PAM 20
CC1(c2ccc([N+](=O)[O-])cc2)NC(=O)N(CC(=O)Nc2cccnc2Cl)C1=O (stereo not drawn)	TAAR1 agonist 57, M1 ag 22
CN1CCN(c2ccc(NC(=O)c3ccc(Oc4ccccc4)cc3)cc2)CC1	M1 antag 46.0, TAAR1 agonist 37.5
CN1CCN(Cc2cccc(Oc3ccccc3)c2)CC1	none
Cc1ccc(NC(=O)c2oc3ccccc3c2COC(C)C)cc1S(=O)(=O)N1CCOCC1	none
COc1ccc(S(=O)(=O)N2CCCCC2)cc1NC(=O)C1COc2ccccc2O1 (stereo not drawn)	TAAR1 antagonist 57.5
O=C1Nc2ccc([N+](=O)[O-])cc2C1(O)N1CCCCC1 (stereo not drawn)	none
S=C(Nc1ccc(Cl)cc1)NC1CCN(Cc2ccccc2)CC1	TAAR1 agonist 50.3
O=C(OCC(=O)N1CCCC1=O)c1nc(Cl)c(Cl)c(Cl)c1Cl	none
O=C(Nc1cccn(Cc2ccc(F)cc2)c1=O)NC1CCCCC1	TAAR1 agonist 39
CCC[N+]1(CC#CC(O)(c2ccccc2)C2CCCCC2)CCCCC1 (stereo not drawn)	M1 antag 99
CCOc1cccc(C=NNC(=O)C(=O)Nc2cccc(C(F)(F)F)c2)c1O	none (no result: m5-HT2A agonist, M1 antag, CHRM1 PAM, M1 ag)
COc1ccc(C=CC(=O)c2c(OC)cc(OC)c(OC)c2O)cc1	none
CN1CCC(n2[nH]c(-c3ccccc3)c(Cc3ccccc3)c2=O)CC1	M1 antag 100
c1ccc(C(CN2CCCCC2)Oc2ccccn2)cc1 (stereo not drawn)	M1 antag 83
O=C(CCS(=O)(=O)c1ccccc1)NC1CCCCC1	none
CCN(CC)CCOC(=O)c1c(C)oc2ccc(OC)cc12	M1 antag 25
COc1cc(OC)cc(C(=O)N2CCN(C3CCC(C)CC3)CC2)c1 (stereo not drawn)	M1 antag 31.5
CC(=O)Nc1ccc(/C(C)=N/Nc2nc(Nc3cccc4ccccc34)nc(N3CCOCC3)n2)cc1	TAAR1 antagonist 52.1, TAAR1 agonist 49.6, M1 ag 18.0
CC1(C(=O)NCc2ccccc2)CN(S(C)(=O)=O)CC(=O)N1CCCn1ccnc1 (stereo not drawn)	none (no result: M1 antag, CHRM1 PAM, M1 ag)
CC1CC(C)CN(CCCNC(=O)C2CCCN(c3ncnc4c3nc3n4CCCCC3)C2)C1 (stereo not drawn)	M1 antag 29.2
Cc1ccc2c(c1)[C@H]1[C@H](CO2)[C@H](c2ccccc2)[C@]2(C)C(=O)Nc3ccccc3C(=O)N12	M1 antag 86.5
COC(=O)[C@]12C[C@H](CC(=O)NCc3ccc(OC)c(OC)c3)C(=O)N(Cc3ccccc3)C1=C[C@H](C(C)(C)C)O[C@@H]2C	none (no result: m5-HT2A agonist, M1 antag, CHRM1 PAM, M1 ag)
Cc1ccc(CCNC(=O)C2CCN(S(=O)(=O)c3ccc4c(c3)NC(=O)C(C)S4)CC2)cc1 (stereo not drawn)	TAAR1 antagonist 60.9
C[C@@H](CN1C2=NC[C@H](Cc3ccccc3)N2C[C@H]1Cc1ccc(O)cc1)NC(=O)CCC1CCCCC1	M1 antag 40.0
Cc1ccc2nc(-c3ccc(CN4CCC5(CC4)CNc4ccccc45)cc3)c(-c3ccccc3)nc2c1	none (no result: m5-HT2A agonist, M1 antag, CHRM1 PAM, M1 ag)
COc1ccc(OC)c2c1C(=O)C(Cl)=C(Cl)C2=O	TAAR1 antagonist 71
CN(c1ccccc1)S(=O)(=O)c1cccc(NC(=O)CCNC(=O)c2ccc(Cl)cc2)c1	none
CN(CCCCCCCCC(=O)/C=N/O)Cc1ccccc1	M1 antag 68.7
CCN1Cc2cc(OC)ccc2-c2ccccc2S1(=O)=O	none
